# Experimental data published in ChEMBL document CHEMBL4382210, “Identification of novel benzothiopyranone compounds against Mycobacterium tuberculosis through scaffold morphing from benzothiazinones” (Eur J Med Chem, 2018).
# pIC50: −log10 of the molar value.
# Assays:
# HepG2 = assay: Cytotoxicity against human HepG2 cells assessed as reduction in cell viability after 48 hrs by MTT assay; format: cell-based; conditions: HepG2, 48 h
# How it was run: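 Vero or HepG2 cells in RPMI1640 with 10% FBS at 37 °C, 5% CO2, seeded at 4×10^5 cells/mL. Threefold dilutions at 64–0.26 µg/mL final for 48 h. Cells then washed with HBSS, MTT added for 4 h, absorbance read at 492 nm. IC50 taken relative to untreated control.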
# [1] = Half life in human hepatocytes assessed per million cells at 1 uM incubated up to 120 mins by LC-MS/MS analysis; format: ADME, cell-based, Hepatocyte
# How it was run: (§1)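 Pooled male CD-1 mouse or pooled human hepatocytes at 1 million cells/mL final, compound at 1 µM. Incubated at 37 °C in a CO2 incubator with shaking (~100 rpm). Samples taken at 0, 15, 30, 60, 90 and 120 min and quenched with cold ACN/MeOH containing internal standard. Parent compound remaining measured by LC-MS/MS.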
# [2] = Metabolic stability in human liver microsomes assessed as parent compound remaining at 1 uM measured after 30 mins in presence of NADPH by LC-MS/MS analysis; format: ADME, Microsome; conditions: read-out: Stability
# How it was run: (§2)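 Male CD-1 mouse or pooled human liver microsomes (1 mg/mL protein), compound at 1 µM, 37 °C. Reaction started with 1 mM NADPH and quenched with cold ACN/MeOH containing internal standard. Parent remaining measured by LC-MS/MS; the 30-min value is normalised to time zero.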
# [3] = Clearance in BALB/C mouse at 10 mg/kg, iv by LC/TSQ quantum access mass spectrometry; format: ADME, organism-based; conditions: in vivo
# How it was run: (§3)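 Male Balb/c mice (22–23 g), three per route. Single dose of 25 mg/kg p.o. (2.5 mg/mL in 0.5% carboxymethyl cellulose + 0.5% Tween 80) or 10 mg/kg i.v. (2.0 mg/mL in 20% HP-β-CD with 4 mol/L HCl). Blood sampled 5, 15, 30 min, 1, 2, 4, 7, 24 h. Plasma extracted with acetonitrile plus terfenadine internal standard, then LC-MS/MS on a C18 column. F = (AUCpo×dose_iv)/(AUCiv×dose_po).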
# Cytochrome P450 1A2 = biological target: T1, Cytochrome P450 1A2 (Homo sapiens, UniProt P05177); assay: Inhibition of CYP1A2 in human liver microsomes after 20 mins by LC-MS/MS analysis; format: ADME
# T1 sequence (P05177 whole entry): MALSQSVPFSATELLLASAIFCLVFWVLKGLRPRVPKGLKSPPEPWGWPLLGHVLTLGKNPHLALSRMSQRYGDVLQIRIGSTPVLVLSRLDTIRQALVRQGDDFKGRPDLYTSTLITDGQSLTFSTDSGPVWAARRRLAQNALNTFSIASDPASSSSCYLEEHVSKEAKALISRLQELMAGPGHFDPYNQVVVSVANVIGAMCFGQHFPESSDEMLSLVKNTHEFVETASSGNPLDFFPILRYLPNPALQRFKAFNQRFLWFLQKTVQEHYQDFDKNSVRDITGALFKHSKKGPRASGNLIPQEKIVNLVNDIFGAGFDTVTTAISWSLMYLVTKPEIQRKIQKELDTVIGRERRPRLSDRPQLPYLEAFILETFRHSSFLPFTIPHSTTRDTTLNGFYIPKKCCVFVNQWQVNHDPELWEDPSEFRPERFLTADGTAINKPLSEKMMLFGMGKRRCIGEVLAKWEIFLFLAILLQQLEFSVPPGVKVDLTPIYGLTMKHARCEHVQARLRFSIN
# How it was run: (§4)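 Compound at 0.1–50 µM incubated 20 min with human liver microsomes (0.2 mg/mL) and the CYP isoform, alongside isoform-specific probe substrates. Substrate remaining measured by LC-MS/MS at each concentration to derive IC50.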
# [4] = Half life in CD-1 mouse hepatocytes assessed per million cells at 1 uM incubated up to 120 mins by LC-MS/MS analysis; format: ADME, cell-based, Hepatocyte; how it was run: as §1
# [5] = Acute toxicity in BALB/C mouse assessed as mouse survival at 2 g/kg, po administered as single dose measured during 7 days observation period; format: organism-based; conditions: in vivo, 2000 mg/kg, 168 h
# How it was run: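 Female Balb/c mice (18–21 g), ten animals, given one oral dose of 2 g/kg. Survivors counted after 7 days of observation.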
# [6] = Oral bioavailability in BALB/C mouse at 25 mg/kg by LC/TSQ quantum access mass spectrometry; format: ADME, organism-based; conditions: in vivo; how it was run: as §3
# [7] = biological target: Voltage-gated inwardly rectifying potassium channel KCNH2 (Homo sapiens, UniProt Q12809); assay: Inhibition of human ERG expressed in HEK293 cells by whole-cell patch clamp assay; format: cell-based
# Voltage-gated inwardly rectifying potassium channel KCNH2, sequence (Q12809 whole entry): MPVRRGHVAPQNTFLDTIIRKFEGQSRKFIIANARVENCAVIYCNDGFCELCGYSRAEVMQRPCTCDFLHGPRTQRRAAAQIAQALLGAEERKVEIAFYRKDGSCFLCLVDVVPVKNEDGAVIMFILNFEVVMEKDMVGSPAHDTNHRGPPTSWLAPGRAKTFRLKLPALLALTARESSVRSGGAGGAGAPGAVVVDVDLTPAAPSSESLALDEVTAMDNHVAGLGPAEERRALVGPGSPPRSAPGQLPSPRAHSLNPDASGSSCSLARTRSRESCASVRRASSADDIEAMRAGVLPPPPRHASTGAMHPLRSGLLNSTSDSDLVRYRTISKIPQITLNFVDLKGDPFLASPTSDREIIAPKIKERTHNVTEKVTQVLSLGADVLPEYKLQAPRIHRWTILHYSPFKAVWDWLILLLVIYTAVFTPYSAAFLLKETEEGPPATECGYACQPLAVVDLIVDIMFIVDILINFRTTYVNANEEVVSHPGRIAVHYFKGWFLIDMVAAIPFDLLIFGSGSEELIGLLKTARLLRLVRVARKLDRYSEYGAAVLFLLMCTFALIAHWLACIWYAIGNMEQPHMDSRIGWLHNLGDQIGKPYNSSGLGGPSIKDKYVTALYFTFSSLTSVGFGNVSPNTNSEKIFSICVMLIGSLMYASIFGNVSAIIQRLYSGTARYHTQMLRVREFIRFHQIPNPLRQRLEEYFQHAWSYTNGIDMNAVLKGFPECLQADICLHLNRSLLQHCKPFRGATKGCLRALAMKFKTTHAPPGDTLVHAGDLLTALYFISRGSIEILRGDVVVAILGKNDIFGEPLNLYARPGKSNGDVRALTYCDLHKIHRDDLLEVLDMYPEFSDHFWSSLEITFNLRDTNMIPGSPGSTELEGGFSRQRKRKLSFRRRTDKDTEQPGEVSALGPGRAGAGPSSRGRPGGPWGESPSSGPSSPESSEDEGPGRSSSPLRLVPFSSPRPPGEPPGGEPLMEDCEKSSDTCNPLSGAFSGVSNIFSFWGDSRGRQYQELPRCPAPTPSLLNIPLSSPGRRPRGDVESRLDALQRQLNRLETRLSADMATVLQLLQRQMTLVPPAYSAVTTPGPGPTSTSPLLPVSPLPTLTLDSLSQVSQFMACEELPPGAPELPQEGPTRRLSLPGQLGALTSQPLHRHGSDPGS
# How it was run: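 HEK293 cells stably transfected with hERG. Current recorded by whole-cell manual patch clamp at 25 °C, sampled at 10 kHz. Five concentrations tested (30, 10, 3.0, 1.0, 0.3 µM) in duplicate for IC50, with dofetilide as positive control.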
# [8] = AUC (0 to infinity) in BALB/C mouse at 25 mg/kg, po by LC/TSQ quantum access mass spectrometry; format: ADME, organism-based; parameters: dose 25 mg/kg, time infinity, route oral; conditions: in vivo; how it was run: as §3
# [9] = Elimination half life in BALB/C mouse at 10 mg/kg, iv by LC/TSQ quantum access mass spectrometry; format: ADME, organism-based; conditions: in vivo, read-out: beta t1/2 (converted); how it was run: as §3
# Cytochrome P450 2C9 = Cytochrome P450 2C9 (Homo sapiens, UniProt P11712); assay: Inhibition of CYP2C9 in human liver microsomes after 20 mins by LC-MS/MS analysis; format: ADME; how it was run: as §4
# Cytochrome P450 2C9, sequence (P11712 whole entry): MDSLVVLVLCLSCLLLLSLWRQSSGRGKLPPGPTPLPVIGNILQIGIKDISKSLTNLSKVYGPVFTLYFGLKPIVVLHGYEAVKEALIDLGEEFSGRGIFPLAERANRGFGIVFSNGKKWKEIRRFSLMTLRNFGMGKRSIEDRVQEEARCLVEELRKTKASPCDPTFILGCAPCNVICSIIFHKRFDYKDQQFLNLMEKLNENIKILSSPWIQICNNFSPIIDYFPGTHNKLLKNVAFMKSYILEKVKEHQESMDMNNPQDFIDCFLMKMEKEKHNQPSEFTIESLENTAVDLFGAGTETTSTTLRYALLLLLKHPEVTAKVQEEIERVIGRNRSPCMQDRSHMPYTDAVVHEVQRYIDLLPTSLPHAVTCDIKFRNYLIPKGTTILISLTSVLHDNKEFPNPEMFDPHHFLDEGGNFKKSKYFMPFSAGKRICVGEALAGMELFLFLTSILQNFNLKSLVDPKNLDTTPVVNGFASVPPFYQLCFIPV
# [10] = Selectivity index, ratio of IC50 for human HepG2 cells to MIC=>90 for Mycobacterium tuberculosis H37Rv; format: toxicity; conditions: read-out: Selectivity Index
# [11] = Intrinsic clearance in human hepatocytes assessed per million cells at 1 uM incubated up to 120 mins by LC-MS/MS analysis; format: ADME, cell-based, Hepatocyte; conditions: read-out: CLH; how it was run: as §1
# [12] = AUC (0 to 24 hrs) in BALB/C mouse at 10 mg/kg, iv by LC/TSQ quantum access mass spectrometry; format: ADME, organism-based; parameters: time < 24 hr, dose 10 mg/kg, route intravenous; conditions: in vivo; how it was run: as §3
# Cytochrome P450 2D6 = Cytochrome P450 2D6 (Homo sapiens, UniProt P10635); assay: Inhibition of CYP2D6 in human liver microsomes after 20 mins by LC-MS/MS analysis; format: ADME; how it was run: as §4
# Cytochrome P450 2D6, sequence (P10635 whole entry): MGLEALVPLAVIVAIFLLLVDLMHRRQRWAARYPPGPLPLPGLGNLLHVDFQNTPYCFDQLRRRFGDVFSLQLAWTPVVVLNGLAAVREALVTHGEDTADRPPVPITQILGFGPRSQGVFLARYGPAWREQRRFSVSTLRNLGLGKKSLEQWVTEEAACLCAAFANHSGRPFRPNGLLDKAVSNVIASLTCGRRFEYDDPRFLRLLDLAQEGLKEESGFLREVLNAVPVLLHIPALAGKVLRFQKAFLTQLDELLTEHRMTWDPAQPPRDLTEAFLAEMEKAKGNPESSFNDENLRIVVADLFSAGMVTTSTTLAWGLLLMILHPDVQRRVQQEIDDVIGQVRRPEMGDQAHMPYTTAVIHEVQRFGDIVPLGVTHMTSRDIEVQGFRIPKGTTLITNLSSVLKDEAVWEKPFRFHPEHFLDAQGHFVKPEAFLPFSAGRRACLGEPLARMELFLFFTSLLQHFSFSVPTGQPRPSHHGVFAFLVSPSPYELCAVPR
# [13] = Tmax in BALB/C mouse at 25 mg/kg, po by LC/TSQ quantum access mass spectrometry; format: ADME, organism-based; conditions: in vivo; how it was run: as §3
# [14] = Intrinsic clearance in CD-1 mouse hepatocytes assessed per million cells at 1 uM incubated up to 120 mins by LC-MS/MS analysis; format: ADME, cell-based, Hepatocyte; conditions: read-out: CLH; how it was run: as §1
# [15] = Inhibition of Mycobacterium tuberculosis DprE1 expressed in Escherichia coli BL21(DE3) by fluorescence based assay
# How it was run: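 Buffer: 50 mM Hepes pH 7.5, 100 mM NaCl, 1.5% DMSO, 100 µM Tween-20, 2 µM FAD, 50 µM resazurin. DprE1 (1 µM) with 1 mM FPR at 30 °C across inhibitor concentrations. Resorufin formation followed by fluorescence (ex 530/em 595 nm).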
# [16] = Metabolic stability in CD-1 mouse liver microsomes assessed as parent compound remaining at 1 uM measured after 30 mins in presence of NADPH by LC-MS/MS analysis; format: ADME, Microsome; conditions: read-out: Stability; how it was run: as §2
# Cytochrome P450 3A4 = Cytochrome P450 3A4 (Homo sapiens, UniProt P08684); assay: Inhibition of CYP3A4 in human liver microsomes after 20 mins by LC-MS/MS analysis; format: ADME; how it was run: as §4
# Cytochrome P450 3A4, sequence (P08684 whole entry): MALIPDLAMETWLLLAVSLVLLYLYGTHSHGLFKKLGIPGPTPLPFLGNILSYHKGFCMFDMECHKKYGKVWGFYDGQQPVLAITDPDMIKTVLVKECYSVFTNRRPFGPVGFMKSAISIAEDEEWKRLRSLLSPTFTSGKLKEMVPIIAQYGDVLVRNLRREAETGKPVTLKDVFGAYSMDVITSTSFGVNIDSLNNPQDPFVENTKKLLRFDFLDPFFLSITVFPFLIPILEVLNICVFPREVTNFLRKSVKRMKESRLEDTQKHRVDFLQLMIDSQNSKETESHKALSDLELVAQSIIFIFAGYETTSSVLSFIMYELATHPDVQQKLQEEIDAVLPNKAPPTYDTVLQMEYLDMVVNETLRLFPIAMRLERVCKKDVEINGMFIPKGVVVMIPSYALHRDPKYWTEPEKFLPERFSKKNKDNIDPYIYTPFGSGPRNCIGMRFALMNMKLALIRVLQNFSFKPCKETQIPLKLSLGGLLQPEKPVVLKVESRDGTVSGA
structure (smiles),measurement,setting,value
O=c1cc(N2CCN(CC3CCCCC3)CC2)sc2c([N+](=O)[O-])cc(C(F)(F)F)cc12,IC50,HepG2,> 64 µg/mL
same,half-life at 1 µM,[1],3.73 h
same,"remaining at 0.5 h, 1 µM",[2],66.7%
same,clearance,[3],32.3 mL/min/kg
same,pIC50,Cytochrome P450 1A2,< 4.30
same,half-life at 1 µM,[4],7.7 h
same,Activity,[5],Non-Toxic
same,bioavailability,[6],13.1%
same,pIC50,[7],< 4.52
same,AUC(0-inf),[8],1700 ng·h/mL
same,half-life,[9],6.54 h
same,pIC50,Cytochrome P450 2C9,< 4.30
same,selectivity ratio,[10],> 4000
same,hepatocyte CLint at 1 µM,[11],3.1 µL/min/1e6 cells
same,AUC(0-t) at 24 h,[12],4950 ng·h/mL
same,pIC50,Cytochrome P450 2D6,< 4.30
same,Tmax,[13],0.5 h
same,hepatocyte CLint at 1 µM,[14],1.5 µL/min/1e6 cells
same,pIC50,[15],5.34
same,"remaining at 0.5 h, 1 µM",[16],61.5%
same,pIC50,Cytochrome P450 3A4,< 4.30
